# Assay results: ChEMBL document CHEMBL1909630, “Azaxanthene based selective glucocorticoid receptor modulators: design, synthesis, and pharmacological evaluation of (S)-4-(5-(1-((1,3,4-thiadiazol-2-yl)amino)-2-methyl-1-oxopropan-2-yl)-5H-chromeno[2,3-b]pyridin-2-yl)-2-fluoro-N,N-dimethylbenzamide (BMS-776532) and its methylene homologue …” (J Med Chem, 2011)
# Key:
# [1] = target: T1, Glucocorticoid receptor (Homo sapiens, UniProt P04150); assay: Displacement of GS-red from glucocorticoid receptor by fluorescence polarization assay
# T1 sequence (P04150 whole entry): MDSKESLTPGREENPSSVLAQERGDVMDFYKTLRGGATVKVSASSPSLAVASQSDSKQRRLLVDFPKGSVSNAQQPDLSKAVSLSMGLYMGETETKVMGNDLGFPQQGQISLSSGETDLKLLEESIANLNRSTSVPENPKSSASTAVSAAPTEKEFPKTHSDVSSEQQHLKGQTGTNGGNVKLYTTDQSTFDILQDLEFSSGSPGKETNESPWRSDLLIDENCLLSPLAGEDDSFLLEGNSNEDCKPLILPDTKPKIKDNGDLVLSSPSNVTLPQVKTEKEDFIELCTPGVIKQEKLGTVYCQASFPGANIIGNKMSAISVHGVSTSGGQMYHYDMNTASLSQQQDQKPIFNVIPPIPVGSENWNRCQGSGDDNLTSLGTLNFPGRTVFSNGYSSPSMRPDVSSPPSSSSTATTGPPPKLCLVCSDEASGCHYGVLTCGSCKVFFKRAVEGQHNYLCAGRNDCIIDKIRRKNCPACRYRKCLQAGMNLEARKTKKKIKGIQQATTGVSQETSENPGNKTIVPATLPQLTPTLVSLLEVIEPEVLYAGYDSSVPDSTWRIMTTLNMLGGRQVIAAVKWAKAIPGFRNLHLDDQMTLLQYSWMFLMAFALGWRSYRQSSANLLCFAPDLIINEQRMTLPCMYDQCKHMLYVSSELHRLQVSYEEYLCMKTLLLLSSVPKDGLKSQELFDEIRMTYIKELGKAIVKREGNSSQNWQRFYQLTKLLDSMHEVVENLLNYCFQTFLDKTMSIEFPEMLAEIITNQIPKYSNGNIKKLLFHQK
# [2] = target: T2, Progesterone receptor (Homo sapiens, UniProt P06401); assay: Displacement of fluorescently labeled ligand from progesterone receptor by fluorescence polarization assay
# T2 sequence (P06401 whole entry): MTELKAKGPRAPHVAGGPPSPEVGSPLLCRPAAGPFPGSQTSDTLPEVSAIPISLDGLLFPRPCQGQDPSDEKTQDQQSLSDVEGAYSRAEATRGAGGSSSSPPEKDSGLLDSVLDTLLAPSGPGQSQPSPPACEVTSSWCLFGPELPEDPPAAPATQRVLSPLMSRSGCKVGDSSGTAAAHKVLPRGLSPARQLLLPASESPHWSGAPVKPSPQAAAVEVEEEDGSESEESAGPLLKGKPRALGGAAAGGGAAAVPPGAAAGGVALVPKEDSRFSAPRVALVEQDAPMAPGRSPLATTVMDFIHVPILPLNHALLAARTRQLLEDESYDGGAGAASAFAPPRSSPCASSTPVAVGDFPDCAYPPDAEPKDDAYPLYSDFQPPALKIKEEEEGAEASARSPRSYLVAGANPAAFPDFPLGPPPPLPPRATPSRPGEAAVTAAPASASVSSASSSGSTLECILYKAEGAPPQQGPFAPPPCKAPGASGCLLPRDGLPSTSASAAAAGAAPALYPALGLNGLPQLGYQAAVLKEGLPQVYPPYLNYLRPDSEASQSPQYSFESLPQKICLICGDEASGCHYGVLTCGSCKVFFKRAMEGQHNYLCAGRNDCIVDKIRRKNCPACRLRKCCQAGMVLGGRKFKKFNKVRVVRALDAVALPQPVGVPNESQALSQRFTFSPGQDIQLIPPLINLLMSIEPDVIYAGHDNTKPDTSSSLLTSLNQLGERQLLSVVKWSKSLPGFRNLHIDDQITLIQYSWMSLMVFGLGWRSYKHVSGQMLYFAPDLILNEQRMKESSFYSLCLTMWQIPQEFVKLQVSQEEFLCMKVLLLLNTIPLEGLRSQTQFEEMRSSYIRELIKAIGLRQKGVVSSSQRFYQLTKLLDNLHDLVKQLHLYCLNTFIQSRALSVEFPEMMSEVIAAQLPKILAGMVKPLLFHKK
# [3] = target: T1, Glucocorticoid receptor; assay: Transrepression activity at glucocorticoid receptor alpha in phorbol myristate acetate-stimulated human A549 cells assessed as inhibition of AP1 response element by luciferase reporter gene assay; assay type: cell-based
# [4] = target: T1, Glucocorticoid receptor; assay: Transactivation activity at GR-alpha in human NP1 Hela cells assessed as induction of GAL4-DBD after 20 hrs by luciferase reporter gene assay; assay type: cell-based
# [5] = target: T1, Glucocorticoid receptor; assay: Transactivation activity at glucocorticoid receptor alpha human 13D3/Huh7 cells assessed as induction of TAT activity after 4 hrs by spectrophotometry; assay type: cell-based, Huh-7
# [6] = target: T1, Glucocorticoid receptor; assay: Transactivation activity at GR-alpha in human NP1 Hela cells assessed as inhibition of GAL4-DBD after 20 hrs by luciferase reporter gene assay; assay type: cell-based
# [7] = target: T3, Androgen receptor (Homo sapiens, UniProt P10275); assay: Displacement of fluorescently labeled ligand from androgen receptor by fluorescence polarization assay
# T3 sequence (P10275 whole entry): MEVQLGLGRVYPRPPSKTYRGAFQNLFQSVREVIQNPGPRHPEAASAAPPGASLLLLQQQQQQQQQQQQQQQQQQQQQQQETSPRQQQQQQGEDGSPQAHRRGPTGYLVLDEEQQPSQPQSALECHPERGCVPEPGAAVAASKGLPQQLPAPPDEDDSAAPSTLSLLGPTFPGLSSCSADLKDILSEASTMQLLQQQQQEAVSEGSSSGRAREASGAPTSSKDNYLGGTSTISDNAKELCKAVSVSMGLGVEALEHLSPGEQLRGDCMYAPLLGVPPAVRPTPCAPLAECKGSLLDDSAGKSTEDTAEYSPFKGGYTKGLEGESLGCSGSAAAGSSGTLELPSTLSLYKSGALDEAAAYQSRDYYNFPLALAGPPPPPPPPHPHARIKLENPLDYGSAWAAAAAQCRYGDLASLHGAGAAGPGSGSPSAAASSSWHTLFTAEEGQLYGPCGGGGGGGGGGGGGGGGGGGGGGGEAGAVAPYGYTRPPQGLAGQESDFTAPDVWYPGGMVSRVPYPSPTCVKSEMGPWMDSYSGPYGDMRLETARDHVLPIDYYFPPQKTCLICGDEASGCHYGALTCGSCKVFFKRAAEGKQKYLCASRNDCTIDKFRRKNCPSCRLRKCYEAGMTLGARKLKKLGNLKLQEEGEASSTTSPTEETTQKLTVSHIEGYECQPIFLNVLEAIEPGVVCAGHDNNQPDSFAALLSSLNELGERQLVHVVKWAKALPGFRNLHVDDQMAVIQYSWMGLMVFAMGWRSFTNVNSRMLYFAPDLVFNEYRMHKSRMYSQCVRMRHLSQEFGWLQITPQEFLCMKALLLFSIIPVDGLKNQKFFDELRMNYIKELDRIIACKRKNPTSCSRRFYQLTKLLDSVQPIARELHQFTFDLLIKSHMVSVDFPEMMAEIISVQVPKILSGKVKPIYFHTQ
# Method in brief: (§1)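 Binding was measured by fluorescence polarization competition between compound and a fluorescent ligand for full-length receptor or ligand-binding domain. Values are means of at least two experiments.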
# [8] = target: T1, Glucocorticoid receptor; assay: Transrepression activity at glucocorticoid receptor alpha in IL-1beta-stimulated human A549 cells assessed as inhibition of NFkappaB-dependent E-selectin transcription by luciferase reporter gene assay; assay type: cell-based
# [9] = target: T4, Estrogen receptor (Homo sapiens, UniProt P03372); assay: Displacement of fluorescently labeled ligand from ERalpha receptor by fluorescence polarization assay; method in brief: as §1
# T4 sequence (P03372 whole entry): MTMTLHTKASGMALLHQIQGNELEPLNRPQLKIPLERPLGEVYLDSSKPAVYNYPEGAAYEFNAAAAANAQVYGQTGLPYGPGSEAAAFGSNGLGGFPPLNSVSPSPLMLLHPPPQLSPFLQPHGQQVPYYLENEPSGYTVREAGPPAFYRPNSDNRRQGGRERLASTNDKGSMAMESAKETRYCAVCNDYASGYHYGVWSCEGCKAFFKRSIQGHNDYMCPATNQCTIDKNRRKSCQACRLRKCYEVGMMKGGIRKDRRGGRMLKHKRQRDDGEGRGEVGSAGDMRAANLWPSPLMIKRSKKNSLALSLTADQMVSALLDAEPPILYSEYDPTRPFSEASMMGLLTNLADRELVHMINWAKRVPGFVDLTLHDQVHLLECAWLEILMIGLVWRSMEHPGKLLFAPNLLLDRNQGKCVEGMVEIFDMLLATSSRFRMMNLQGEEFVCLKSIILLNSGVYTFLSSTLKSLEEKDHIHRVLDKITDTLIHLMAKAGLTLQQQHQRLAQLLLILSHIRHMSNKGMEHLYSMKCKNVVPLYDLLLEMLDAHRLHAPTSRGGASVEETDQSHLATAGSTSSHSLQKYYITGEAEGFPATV
# [10] = target: T5, Mineralocorticoid receptor (Homo sapiens, UniProt P08235); assay: Agonist activity at human mineralocorticoid receptor expressed in human A549 cells by fluorescence polarization assay; assay type: functional, cell-based
# T5 sequence (P08235 whole entry): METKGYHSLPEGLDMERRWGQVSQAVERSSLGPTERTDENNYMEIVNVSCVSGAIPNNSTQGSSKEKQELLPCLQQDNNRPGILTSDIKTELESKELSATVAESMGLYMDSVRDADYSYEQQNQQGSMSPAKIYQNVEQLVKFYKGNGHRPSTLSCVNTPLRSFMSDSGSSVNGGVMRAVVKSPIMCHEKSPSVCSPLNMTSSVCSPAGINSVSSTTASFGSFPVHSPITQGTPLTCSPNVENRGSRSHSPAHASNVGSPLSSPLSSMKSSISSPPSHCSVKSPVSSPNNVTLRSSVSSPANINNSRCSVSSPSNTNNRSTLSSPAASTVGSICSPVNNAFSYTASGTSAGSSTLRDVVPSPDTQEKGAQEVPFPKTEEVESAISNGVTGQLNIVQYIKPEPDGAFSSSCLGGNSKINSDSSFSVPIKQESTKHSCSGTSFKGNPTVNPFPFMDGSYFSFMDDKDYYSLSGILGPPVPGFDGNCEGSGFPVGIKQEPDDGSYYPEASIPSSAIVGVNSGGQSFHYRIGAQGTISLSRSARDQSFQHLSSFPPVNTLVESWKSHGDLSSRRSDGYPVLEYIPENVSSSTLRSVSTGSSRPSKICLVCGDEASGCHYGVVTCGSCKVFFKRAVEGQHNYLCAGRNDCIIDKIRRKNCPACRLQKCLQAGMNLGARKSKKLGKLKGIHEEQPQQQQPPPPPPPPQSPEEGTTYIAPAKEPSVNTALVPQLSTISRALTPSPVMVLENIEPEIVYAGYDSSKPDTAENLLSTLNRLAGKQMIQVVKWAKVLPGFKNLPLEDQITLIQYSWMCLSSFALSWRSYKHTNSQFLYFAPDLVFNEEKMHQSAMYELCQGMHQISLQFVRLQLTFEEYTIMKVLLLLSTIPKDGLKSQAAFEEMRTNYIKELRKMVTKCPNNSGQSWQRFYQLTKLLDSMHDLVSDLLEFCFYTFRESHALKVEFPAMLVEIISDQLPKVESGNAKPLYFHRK
# [11] = tested on: Blood; assay: Antiinflammatory activity in human whole blood assessed as inhibition of LPS-induced TNFalpha production after overnight incubation by ELISA; assay type: functional, tissue-based
# Method in brief: (§2)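 Whole blood from two donors per experiment was collected into ACD-A. Compounds were added and the blood was incubated about 20 h at 37 °C under 5% CO2. Blood was then stimulated for 5 h with LPS (final 100 ng/mL, for TNFα) or IL-1β (final 10 ng/mL, for IL-8). Plasma TNFα or IL-8 was measured by ELISA. Efficacy was expressed as % of dexamethasone, and values are means of at least two experiments.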
# [12] = tested on: Blood; assay: Antiinflammatory activity in human whole blood assessed as inhibition of LPS-induced TNFalpha production after overnight incubation by ELISA relative to Dexamethasone; assay type: functional; method in brief: as §2
# [13] = tested on: Blood; assay: Antiinflammatory activity in human whole blood assessed as inhibition of TNF-alpha-induced IL-8 production after overnight incubation by ELISA; assay type: functional, tissue-based
# [14] = tested on: Blood; assay: Antiinflammatory activity in human whole blood assessed as inhibition of TNF-alpha-induced IL-8 production after overnight incubation by ELISA relative to dexamethasone; assay type: functional
# [15] = tested on: Blood; assay: Antiinflammatory activity in human whole blood assessed as inhibition of IL-1beta-induced IL-8 production after overnight incubation by ELISA; assay type: functional, tissue-based; method in brief: as §2
# [16] = tested on: Blood; assay: Antiinflammatory activity in human whole blood assessed as inhibition of IL-1beta-induced IL-8 production after overnight incubation by ELISA relative to Dexamethasone; assay type: functional; method in brief: as §2
SMILES,Ki [1] [µM],Ki [2] [µM],EC50 [3] [µM],EC50 [4] [µM],EC50 [5] [µM],EC50 [6] [µM],Ki [7] [µM],EC50 [8] [µM],Ki [9] [µM],EC50 [10] [µM],EC50 [11] [µM],Imax [12] [%],EC50 [13] [µM],Imax [14] [%],EC50 [15] [µM],Imax [16] [%]
CC(C)Oc1ccc(-c2ccc3c(n2)Oc2ccccc2[C@H]3C(C)(C)C(=O)Nc2nncs2)cc1,0.0016,0.31,0.0181,0.135,0.107,0.077,–,–,–,–,–,–,–,–,–,–
CCCc1ccc(-c2ccc3c(n2)Oc2ccccc2[C@H]3C(C)(C)C(=O)Nc2nncs2)cc1,0.0024,0.285,0.0151,0.126,0.823,0.036,> 5,0.0297,–,–,–,–,–,–,–,–
CN(C)C(=O)c1ccc(-c2ccc3c(n2)Oc2ccccc2[C@@H]3C(C)(C)C(=O)Nc2nncs2)cc1,0.00174,1.23,0.0122,0.089,0.0227,0.0427,–,0.0046,> 75,> 5,–,–,–,–,–,–
CC(C)Oc1ccc(-c2ccc3c(n2)Oc2ccccc2[C@@H]3C(C)(C)C(=O)Nc2nncs2)cc1F,0.0039,–,0.047,0.496,0.876,0.162,–,0.073,–,–,> 5,49,> 20,12,> 20,7
CC(C)(C(=O)Nc1nncs1)[C@H]1c2ccccc2Oc2nc(-c3ccc(C(=O)N4CCC(F)(F)C4)c(F)c3)ccc21,0.00253,–,0.0379,0.192,1.99,0.0993,–,0.0206,–,–,4.02,78,3.07,67,2.49,81
